Source: ChEMBL document CHEMBL1154743, “A novel potent nicotinamide phosphoribosyltransferase inhibitor synthesized via click chemistry” (J Med Chem, 2010)
Active and inactive are the calls of the source. The rule behind the calls is not given here.

Legend:
IGROV-1 = assay: Growth inhibition of human IGROV1 cells by sulforhodamine B assay; format: functional
NCI-H226 = assay: Growth inhibition of human NCI-H226 cells by sulforhodamine B assay; format: functional
NCI/ADR-RES = assay: Growth inhibition of human NCI/ADR-RES cells by sulforhodamine B assay; format: functional
SH-SY5Y [1] = assay: Cytotoxicity against human SH-SY5Y cells assessed as cell viability after 48 hrs by MTT assay relative to control; format: functional
Procedure, shortened: (§1)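 SH-SY5Y cells incubated with compound for 48 h and viability measured by MTT. Values are mean ± SEM of 8-12 determinations.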

SH-SY5Y [2] = assay: Induction of autophagy in human SH-SY5Y cells assessed as LC3/phosphotidylethanolamine coupling after 40 hrs by Western blot analysis; format: functional, cell-based
Procedure, shortened: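 Western blot of LC3-I and LC3-II, with tubulin as reference, in untreated and treated cells exposed to 10 nM compound. Six independent experiments were run, using two LC3 antibodies from different sources.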

T47D = assay: Growth inhibition of human T47D cells by sulforhodamine B assay; format: functional
OVCAR-8 = assay: Growth inhibition of human OVCAR8 cells by sulforhodamine B assay; format: functional
NCI-H460 = assay: Growth inhibition of human NCI-H460 cells by sulforhodamine B assay; format: functional
EKVX = assay: Growth inhibition of human EKVX cells by sulforhodamine B assay; format: functional
COLO 205 = assay: Growth inhibition of human COLO205 cells by sulforhodamine B assay; format: functional
SN12C = assay: Growth inhibition of human SN12C cells by sulforhodamine B assay; format: functional
SH-SY5Y [3] = assay: Cytotoxicity against human SH-SY5Y cells assessed as cell viability after 48 hrs by MTT assay relative to control in presence of NAD; format: functional
SH-SY5Y [4] = assay: Cytotoxicity against human SH-SY5Y cells assessed as cell viability after 48 hrs by MTT assay; format: functional, cell-based; procedure, shortened: as §1
SH-SY5Y [5] = assay: Induction of autophagy in human SH-SY5Y cells expressing EGFP-LC3 assessed as colocalization of autophagic vacuoles with lysosomes in acidic compartment of cell at 10 nM; format: functional, cell-based
Malme-3M = assay: Growth inhibition of human MALME-3M cells by sulforhodamine B assay; format: functional
HT-29 = assay: Growth inhibition of human HT-29 cells by sulforhodamine B assay; format: functional
NCI-H522 = assay: Growth inhibition of human NCI-H522 cells by sulforhodamine B assay; format: functional
MDA-MB-231 = assay: Growth inhibition of human MDA-MB-231 cells by sulforhodamine B assay; format: functional
RXF 393 = assay: Growth inhibition of human RXF393 cells by sulforhodamine B assay; format: functional
786-0 = assay: Growth inhibition of human 786-0 cells by sulforhodamine B assay; format: functional
A498 = assay: Growth inhibition of human A498 cells by sulforhodamine B assay; format: functional
CCRF-CEM = assay: Growth inhibition of human CCRF-CEM cells by sulforhodamine B assay; format: functional
OVCAR-3 = assay: Growth inhibition of human OVCAR-3 cells by sulforhodamine B assay; format: functional
OVCAR-5 = assay: Growth inhibition of human OVCAR5 cells by sulforhodamine B assay; format: functional
CAKI-1 = assay: Growth inhibition of human Caki1 cells by sulforhodamine B assay; format: functional
HOP-62 = assay: Growth inhibition of human HOP62 cells by sulforhodamine B assay; format: functional
[6] = read-out: LC50 (the source's name)

Compound: O=C(CCCCCCCn1cc(-c2cccnc2)nn1)Nc1ccccc1-c1ccccc1
- GI50 (IGROV-1): 0.272 µM
- TGI (IGROV-1): > 100 µM
- CC50 (IGROV-1; [6]): > 100 µM
- GI50 (NCI-H226): 15.5 µM
- TGI (NCI-H226): 51.7 µM
- CC50 (NCI-H226; [6]): > 100 µM
- GI50 (NCI/ADR-RES): 0.0814 µM
- TGI (NCI/ADR-RES): 33.1 µM
- CC50 (NCI/ADR-RES; [6]): > 100 µM
- Activity (SH-SY5Y [1]): 24%
- Activity (SH-SY5Y [2]): Active
- GI50 (T47D): 1.23 µM
- TGI (T47D): 16 µM
- CC50 (T47D; [6]): > 100 µM
- GI50 (OVCAR-8): 0.0574 µM
- TGI (OVCAR-8): > 38 µM
- CC50 (OVCAR-8; [6]): > 100 µM
- GI50 (NCI-H460): 0.724 µM
- TGI (NCI-H460): > 100 µM
- CC50 (NCI-H460; [6]): > 100 µM
- GI50 (EKVX): 8.46 µM
- TGI (EKVX): > 100 µM
- CC50 (EKVX; [6]): > 100 µM
- GI50 (COLO 205): 1.18 µM
- TGI (COLO 205): 36 µM
- CC50 (COLO 205; [6]): > 100 µM
- GI50 (SN12C): 0.0426 µM
- TGI (SN12C): > 100 µM
- CC50 (SN12C; [6]): > 100 µM
- Activity (SH-SY5Y [3]): 97%
- IC50 (SH-SY5Y [4]): 0.0038 µM
- Activity (SH-SY5Y [5]): Active
- GI50 (Malme-3M): 12.2 µM
- TGI (Malme-3M): 62.8 µM
- CC50 (Malme-3M; [6]): > 100 µM
- GI50 (HT-29): 0.46 µM
- TGI (HT-29): > 100 µM
- CC50 (HT-29; [6]): > 100 µM
- GI50 (NCI-H522): 0.0914 µM
- TGI (NCI-H522): > 100 µM
- CC50 (NCI-H522; [6]): > 100 µM
- GI50 (MDA-MB-231): 20.9 µM
- TGI (MDA-MB-231): > 100 µM
- CC50 (MDA-MB-231; [6]): > 100 µM
- GI50 (RXF 393): 100 µM
- TGI (RXF 393): > 100 µM
- CC50 (RXF 393; [6]): > 100 µM
- GI50 (786-0): 7.33 µM
- TGI (786-0): > 100 µM
- CC50 (786-0; [6]): > 100 µM
- GI50 (A498): 15.9 µM
- TGI (A498): > 100 µM
- CC50 (A498; [6]): > 100 µM
- GI50 (CCRF-CEM): 3.28 µM
- TGI (CCRF-CEM): > 100 µM
- CC50 (CCRF-CEM; [6]): > 100 µM
- GI50 (OVCAR-3): 5.19 µM
- TGI (OVCAR-3): > 100 µM
- CC50 (OVCAR-3; [6]): > 100 µM
- GI50 (OVCAR-5): 0.268 µM
- TGI (OVCAR-5): > 100 µM
- CC50 (OVCAR-5; [6]): > 100 µM
- GI50 (CAKI-1): 0.776 µM
- TGI (CAKI-1): > 100 µM
- CC50 (CAKI-1; [6]): > 100 µM
- GI50 (HOP-62): 23.8 µM
- TGI (HOP-62): > 100 µM
- CC50 (HOP-62; [6]): > 100 µM
